Values after ≈ are worked out from the molar mass of the structure shown.
Legend:
Type in all cases: functional
Escherichia coli [1] = assay: Antibacterial activity against Escherichia coli
Streptococcus pyogenes [2] = assay: Antibacterial activity against Streptococcus pyogenes
Outline: (§1)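 Run as a duplicate broth microdilution in Todd-Hewitt broth. An overnight culture was added to compound in 4% DMSO in water, giving about 10⁵-10⁶ CFU/well, and incubated at 37 °C. Growth was read as A595 at 24 h. MIC is given as a concentration range: complete inhibition at the upper concentration, viable cells at the lower. Ampicillin and tetracycline served as controls.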

Escherichia coli [3] = assay: Antibacterial activity against Escherichia coli (#25922)
Outline: (§2)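 Bacteria were grown in nutrient broth at 37 °C. An overnight culture was added to compound in 4% DMSO/water, giving about 10⁵-10⁶ CFU/well, in duplicate. Absorbance at 595 nm was read after 24 h. MIC is reported as a range between the lowest concentration with complete growth inhibition and the next lower concentration with viable cells. Ampicillin and tetracycline were positive controls.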

Enterococcus faecalis = assay: Antibacterial activity against Enterococcus faecalis (#29212); outline: as §1
Klebsiella pneumoniae = assay: Antibacterial activity against Klebsiella pneumoniae (#13883); outline: as §2
Staphylococcus aureus = assay: Antibacterial activity against Staphylococcus aureus (#13709)
Outline: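 Trypticase soy broth culture was grown at 37 °C. The overnight suspension was mixed with compound in 4% DMSO in water, giving a final inoculum of about 10⁵-10⁶ CFU/well, in duplicate. Growth was read as A595 after 24 h. MIC is a concentration range, full inhibition at the higher and viability at the lower. Ampicillin and tetracycline were included as controls.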

Streptococcus pyogenes [4] = assay: Antibacterial activity against Streptococcus pyogenes (#49399)
Streptococcus pyogenes [5] = assay: Antibacterial activity against Streptococcus pyogenes (#14289); outline: as §1

COc1cc2cnc(N3CCC(Nc4ccc(C(=O)OC(C)(C)C)cc4)CC3)nc2cc1OC
MIC (Escherichia coli [1]): > 20 µM
MIC (Streptococcus pyogenes [2]): > 20 µM

COC(=O)c1ccc(NC2CCN(Cc3ccccc3)CC2)cc1
MIC (Escherichia coli [1]): > 25 µM
MIC (Streptococcus pyogenes [2]): > 25 µM

COc1cc2nc(N3CCC(Nc4ccc(C(=O)O)cc4)CC3)nc(N)c2cc1OC
MIC (Escherichia coli [1]): 0.4 µM (≈ 0.169 µg/mL)
MIC (Escherichia coli [3]): 60 µM (≈ 25.4 µg/mL)
MIC (Enterococcus faecalis): > 100 µM
MIC (Klebsiella pneumoniae): 6 µM (≈ 2.54 µg/mL)
MIC (Staphylococcus aureus): 6 µM (≈ 2.54 µg/mL)
MIC (Streptococcus pyogenes [2]): > 25 µM
MIC (Streptococcus pyogenes [4]): > 25 µM

COc1cc2nc(N3CCC(Nc4ccc(C(=O)OC(C)(C)C)cc4)CC3)nc(Nc3ccc(C)cc3)c2cc1OC
MIC (Escherichia coli [1]): 10 µM (≈ 5.7 µg/mL)
MIC (Streptococcus pyogenes [2]): 2.5 µM (≈ 1.42 µg/mL)

COc1cc2nc(N3CCC(Nc4ccc(C(=O)O)cn4)CC3)nc(N)c2cc1OC
MIC (Escherichia coli [1]): > 50 µM
MIC (Streptococcus pyogenes [2]): > 50 µM

COc1cc2nc(N3CCC(Nc4ccc(C(=O)OC(C)(C)C)cc4)CC3)nc(OC)c2cc1OC
MIC (Escherichia coli [1]): < 100 µM
MIC (Streptococcus pyogenes [2]): < 100 µM

COc1cc2nc(N3CCC(Nc4nc(N)c(C(=O)O)nc4Cl)CC3)nc(N)c2cc1OC
MIC (Escherichia coli [1]): > 100 µM
MIC (Streptococcus pyogenes [5]): > 100 µM

COc1cc2nc(N3CCC(Nc4ccc(C(=O)OC(C)(C)C)cc4)CC3)nc(O)c2cc1OC
MIC (Escherichia coli [1]): > 100 µM
MIC (Streptococcus pyogenes [2]): > 100 µM

COc1cc2nc(N3CCC(Nc4ccc(C(=O)O)cc4)CC3)nc(OC)c2cc1OC
MIC (Escherichia coli [1]): > 20 µM
MIC (Streptococcus pyogenes [2]): > 20 µM

CC(C)(C)OC(=O)c1ccc(NC2CCN(c3ccc4ccccc4c3)CC2)cc1
MIC (Escherichia coli [1]): > 25 µM
MIC (Streptococcus pyogenes [2]): > 25 µM

CC(C)(C)OC(=O)c1ccc(NC2CCN(c3ncccn3)CC2)cc1
MIC (Escherichia coli [1]): > 25 µM
MIC (Streptococcus pyogenes [2]): > 25 µM

Nc1nc(N2CCC(Nc3ccc(C(=O)O)cc3)CC2)nc2ccccc12
MIC (Escherichia coli [1]): > 100 µM
MIC (Streptococcus pyogenes [2]): > 100 µM

COC(=O)c1nc(Cl)c(NC2CCNCC2)nc1N
MIC (Escherichia coli [1]): > 25 µM
MIC (Streptococcus pyogenes [5]): > 25 µM

COC(=O)c1ccc(NC2CCN(c3nc(N)c4cc(OC)c(OC)cc4n3)CC2)cc1
MIC (Escherichia coli [1]): 5 µM (≈ 2.19 µg/mL)
MIC (Escherichia coli [3]): > 100 µM
MIC (Enterococcus faecalis): 20 µM (≈ 8.75 µg/mL)
MIC (Klebsiella pneumoniae): > 100 µM
MIC (Staphylococcus aureus): > 100 µM
MIC (Streptococcus pyogenes [2]): 5 µM (≈ 2.19 µg/mL)
MIC (Streptococcus pyogenes [4]): 5 µM (≈ 2.19 µg/mL)

O=C(O)c1ccc(NC2CCN(c3ncccn3)CC2)cc1
MIC (Escherichia coli [1]): > 25 µM
MIC (Streptococcus pyogenes [2]): > 25 µM

COC(=O)c1nc(Cl)c(NC2CCN(c3nc(N)c4cc(OC)c(OC)cc4n3)CC2)nc1N
MIC (Escherichia coli [1]): > 25 µM
MIC (Streptococcus pyogenes [5]): 12 µM (≈ 5.87 µg/mL)

CC(C)(C)OC(=O)c1ccc(NC2CCN(c3nc(N)c4ccccc4n3)CC2)cc1
MIC (Escherichia coli [1]): < 100 µM
MIC (Streptococcus pyogenes [2]): < 100 µM

COC(=O)c1nc(Cl)c(NC2CCN(Cc3ccccc3)CC2)nc1N
MIC (Escherichia coli [1]): > 50 µM
MIC (Streptococcus pyogenes [5]): > 50 µM

O=C(O)c1ccc(NC2CCN(C(=O)c3ccc4ccccc4c3)CC2)cc1
MIC (Escherichia coli [1]): > 25 µM
MIC (Streptococcus pyogenes [2]): > 25 µM

COc1cc2nc(N3CCC(Nc4ccc(C(=O)O)cc4[N+](=O)[O-])CC3)nc(N)c2cc1OC
MIC (Escherichia coli [1]): > 20 µM
MIC (Streptococcus pyogenes [5]): > 20 µM

CC(C)(C)OC(=O)c1ccc(NC2CCNCC2)cc1
MIC (Escherichia coli [1]): > 25 µM
MIC (Streptococcus pyogenes [2]): > 25 µM

COc1cc2nc(N3CCC(Nc4cnc(C(=O)O)c(N)n4)CC3)nc(N)c2cc1OC
MIC (Escherichia coli [1]): > 25 µM
MIC (Streptococcus pyogenes [2]): > 25 µM

COC(=O)c1ncc(NC2CCN(c3nc(N)c4cc(OC)c(OC)cc4n3)CC2)nc1N
MIC (Escherichia coli [1]): > 50 µM
MIC (Streptococcus pyogenes [5]): > 50 µM

COc1cc2nc(N3CCC(Nc4ccc(C(=O)O)cc4)CC3)nc(O)c2cc1OC
MIC (Escherichia coli [1]): > 20 µM
MIC (Streptococcus pyogenes [2]): > 20 µM

COc1cc2nc(N3CCC(Nc4ccc(C(=O)OC(C)(C)C)cc4)CC3)nc(N)c2cc1OC
MIC (Escherichia coli [1]): 6 µM (≈ 2.88 µg/mL)
MIC (Escherichia coli [3]): > 100 µM
MIC (Enterococcus faecalis): 6 µM (≈ 2.88 µg/mL)
MIC (Klebsiella pneumoniae): > 100 µM
MIC (Staphylococcus aureus): > 100 µM
MIC (Streptococcus pyogenes [2]): 3 µM (≈ 1.44 µg/mL)
MIC (Streptococcus pyogenes [4]): 6 µM (≈ 2.88 µg/mL)

COc1ccc2[nH]c(N3CCC(Nc4ccc(C(=O)O)cc4)CC3)nc2c1
MIC (Escherichia coli [1]): > 25 µM
MIC (Streptococcus pyogenes [2]): > 25 µM

CC(C)(C)OC(=O)c1ccc(NC2CCN(Cc3ccccc3)CC2)cc1
MIC (Escherichia coli [1]): > 25 µM
MIC (Streptococcus pyogenes [2]): > 25 µM

COc1cc2nc(N3CCC(Nc4ccc(C(=O)O)cc4)CC3)nc(Nc3ccc(C)cc3)c2cc1OC
MIC (Escherichia coli [1]): > 20 µM
MIC (Streptococcus pyogenes [2]): > 20 µM

O=C(O)c1ccc(NC2CCN(S(=O)(=O)c3ccc4ccccc4c3)CC2)cc1
MIC (Escherichia coli [1]): > 25 µM
MIC (Streptococcus pyogenes [2]): > 25 µM

CC(C)(C)OC(=O)c1ccc(NC2CCN(C(=O)c3ccc4ccccc4c3)CC2)cc1
MIC (Escherichia coli [1]): > 25 µM
MIC (Streptococcus pyogenes [2]): > 25 µM

COc1cc2cnc(N3CCC(Nc4ccc(C(=O)O)cc4)CC3)nc2cc1OC
MIC (Escherichia coli [1]): > 20 µM
MIC (Streptococcus pyogenes [2]): > 20 µM

COc1ccc2[nH]c(N3CCC(Nc4ccc(C(=O)OC(C)(C)C)cc4)CC3)nc2c1
MIC (Escherichia coli [1]): > 100 µM
MIC (Streptococcus pyogenes [2]): > 100 µM

COC(=O)c1nc(Cl)c(NC2CCN(C(=O)OC(C)(C)C)CC2)nc1N
MIC (Escherichia coli [1]): > 25 µM
MIC (Streptococcus pyogenes [5]): > 25 µM

O=C(O)c1ccc(NC2CCN(Cc3ccccc3)CC2)cc1
MIC (Escherichia coli [1]): > 25 µM
MIC (Streptococcus pyogenes [2]): > 25 µM

COC(=O)c1ccc(NC2CCN(c3nc(N)c4cc(OC)c(OC)cc4n3)CC2)nc1
MIC (Escherichia coli [1]): > 50 µM
MIC (Streptococcus pyogenes [2]): 25 µM (≈ 11 µg/mL)

O=C(O)c1ccc(NC2CCN(c3ccc4ccccc4c3)CC2)cc1
MIC (Escherichia coli [1]): > 25 µM
MIC (Streptococcus pyogenes [2]): > 25 µM

COC(=O)c1nc(Cl)c(NNc2nc(N)c3cc(OC)c(OC)cc3n2)nc1N
MIC (Escherichia coli [1]): > 50 µM
MIC (Streptococcus pyogenes [5]): > 50 µM

COc1cc2nc(N3CCC(Nc4ccc(C(=O)OC(C)(C)C)cc4[N+](=O)[O-])CC3)nc(N)c2cc1OC
MIC (Escherichia coli [1]): 25 µM (≈ 13.1 µg/mL)
MIC (Streptococcus pyogenes [5]): 50 µM (≈ 26.2 µg/mL)

CC(C)(C)OC(=O)c1ccc(NC2CCN(S(=O)(=O)c3ccc4ccccc4c3)CC2)cc1
MIC (Escherichia coli [1]): > 25 µM
MIC (Streptococcus pyogenes [2]): > 25 µM
